Source: PubChem BioAssay
SIAE primary: human SIAE inhibition, primary screen. SIAE FP-Rh probe binding, fluorescence polarization. inhibition, % at 9.66 µM. hit rate 0.69% among 370,000. AID 1053197;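 active = inhibition above a cutoff: mean of compounds within the control limits plus 3 SD of those, cut at about 17% in these data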
ATG4B inhibitor: inhibitors of human ATG4B cysteine protease | inhibition, % at 8.33 µM | ATG4B cleavage of LC3-PLA2, NBD-HPC fluorescence, 1 h | hit rate 0.51% among 340,000; in the data active = inhibition above about 40%
Target sequence (Q9Y4P1 whole entry, looked up): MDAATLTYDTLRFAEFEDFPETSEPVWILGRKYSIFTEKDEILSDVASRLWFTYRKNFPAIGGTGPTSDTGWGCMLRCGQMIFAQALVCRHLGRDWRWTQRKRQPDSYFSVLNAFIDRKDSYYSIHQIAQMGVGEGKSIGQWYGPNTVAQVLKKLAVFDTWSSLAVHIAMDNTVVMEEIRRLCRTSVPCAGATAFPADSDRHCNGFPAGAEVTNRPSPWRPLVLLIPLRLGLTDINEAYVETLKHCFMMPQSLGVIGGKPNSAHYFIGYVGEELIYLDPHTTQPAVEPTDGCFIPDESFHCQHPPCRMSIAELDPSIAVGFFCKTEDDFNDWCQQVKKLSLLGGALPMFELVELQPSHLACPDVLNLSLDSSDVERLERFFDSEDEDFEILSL
TCR-CD3 inh: human TCR-CD3 binding inhibition; inhibition, % at 9.4 µM; AID 651800; TAMRA-labeled TCR probe fluorescence, biochemical; hit rate 0.37% among 360,000; in the data active = inhibition above about 19%;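 also: recombinant mutant TCR 2C K166C tagged with TAMRA read by polarization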
mABHD4 FP: inhibitors of mouse ABHD4; Q8VD66; purified mABHD4, FP-Rh probe fluorescence polarization; inhibition, % at 8.92 µM; hit rate 0.54% among 370,000; AID 720543;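 active = inhibition exceeding the mean over every tested compound plus 3 SD, cut at about 30% in these data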
Target sequence (Q8VD66 whole entry, looked up): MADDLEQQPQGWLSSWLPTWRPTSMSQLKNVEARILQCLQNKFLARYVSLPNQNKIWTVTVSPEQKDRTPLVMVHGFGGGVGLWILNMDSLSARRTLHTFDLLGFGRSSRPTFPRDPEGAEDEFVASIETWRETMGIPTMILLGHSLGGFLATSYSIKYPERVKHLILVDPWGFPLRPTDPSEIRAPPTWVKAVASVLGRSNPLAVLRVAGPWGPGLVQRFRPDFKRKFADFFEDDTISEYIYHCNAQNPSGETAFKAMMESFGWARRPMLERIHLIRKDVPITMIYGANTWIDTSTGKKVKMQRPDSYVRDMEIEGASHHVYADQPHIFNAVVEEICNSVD
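Doses – 8.92 µM, single dose · Material – wild-type mouse ABHD4 protein · Replication – single well per compound (singlicate) · Measure – percent inhibition of probe binding, normalized to plate controls · Schedule – 45 min compound pre-incubation plus 60 min probe step, 25 °C · Detection – fluorescence polarization with parallel and perpendicular emission, 525/598 nm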
PRMT1 inh: PRMT1 (human) inhibition, primary screen; Q99873; recombinant PRMT1, activity-based probe fluorescence polarization; inhibition, % at 2.79 µM; hit rate 1.3% among 370,000; AID 652257;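 active = inhibition above about 21% made by adding two undisclosed values, limit read from the data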
HTRA1 inh: HTRA1 (human) protease inhibition; recombinant HTRA1, FP-rhodamine activity-based probe, fluorescence polarization; inhibition, % at 5.96 µM; hit rate 0.5% among 340,000; AID 504803; in the data active = inhibition above about 36%
Of the large screens only hits and unclear results are named; the others gave an inactive call. An excerpt weighted towards active compounds, which were near 2.9% of everything screened.

O=S1(=O)c2ccc(Br)cc2OC[C@@H](Cc2ccccc2)N1Cc1cn(Cc2ccc(C(F)(F)F)cc2)nn1	none (no result: ATG4B inhibitor, TCR-CD3 inh, HTRA1 inh)
N#CC1=C(N)C2=CCCC[C@H]2[C@H](c2ccccc2)C1(C#N)C#N	PRMT1 inh 24
Cc1ccc2sc(C)[n+](CCCS(=O)(=O)[O-])c2c1	PRMT1 inh 38
COC(=O)C1CN(Cc2cn(CCOC(C)=O)nn2)CCS(=O)(=O)N1Cc1ccc(F)cc1 (centres undefined)	none (no result: ATG4B inhibitor, TCR-CD3 inh, HTRA1 inh)
Cc1ccc(C(=O)NCC(=O)OCc2nc3sc(C)c(C)c3c(=O)[nH]2)cc1	none (no result: ATG4B inhibitor, TCR-CD3 inh, HTRA1 inh)
Cc1sc(N)c(C(=O)c2ccccc2)c1C	PRMT1 inh 41 (no result: HTRA1 inh)
COC(=O)c1ccc(Cn2ccc3ccc(-c4ccc5ccn(Cc6ccc(C(=O)OC)cc6)c5c4)cc32)cc1	none (no result: ATG4B inhibitor, TCR-CD3 inh, HTRA1 inh)
O=c1c2cc(F)ccc2sn1-c1ccccc1	PRMT1 inh 89
COc1ccc(NC2CC(=O)N(c3ccc(C(=O)O)cc3)C2=O)cc1 (centres undefined)	none
O=C(NC1CCCCN(Cc2ccc(Cl)cc2)C1=O)c1cccc([N+](=O)[O-])c1 (centres undefined)	none (no result: ATG4B inhibitor, TCR-CD3 inh, HTRA1 inh)
CC(=O)NC1C(=O)N=C(SC(C)C(=O)Nc2cccc(Cl)c2)NC1=O (centres undefined)	PRMT1 inh 22
Cc1ccc(S(=O)(=O)c2cc(OC(=O)c3ccco3)ccc2OC(=O)c2ccco2)cc1	none
COC(=O)[C@]12C[C@H](CC(=O)N3CCN(C(=O)C4CC4)CC3)C(=O)N(CCc3ccc(OC)c(OC)c3)C1=C[C@H](COCc1ccccc1)O[C@@H]2C	none (no result: ATG4B inhibitor, TCR-CD3 inh, HTRA1 inh)
Cc1cc(NC(=O)/C=C/c2ccco2)ccc1NC(=O)c1ccccc1	none
CCc1ccc(C(=O)CSc2ncn[nH]2)cc1	PRMT1 inh 23
NS(=O)(=O)c1ccc(Sc2nc3ccccc3s2)c([N+](=O)[O-])c1	none
O=Cc1ccc(/C=C2\c3ccccc3C(=O)N2c2ccccc2)o1	mABHD4 FP 41 (no result: ATG4B inhibitor, HTRA1 inh)
Cc1ccc(C(=O)NCCN2C(=O)C3C4C=CC(C4)C3C2=O)cc1 (centres undefined)	none (no result: ATG4B inhibitor, TCR-CD3 inh, HTRA1 inh)
O=C(O)c1ccc(-c2ccc(/C=N/Nc3ccc([N+](=O)[O-])cc3)o2)cc1	mABHD4 FP 32
C#CCNC(=O)C[C@H]1C[C@@]2(C(=O)OC)C(=C[C@H](C3CCCC3)O[C@@H]2C)N(CCC2=CCCCC2)C1=O	none (no result: ATG4B inhibitor, TCR-CD3 inh, HTRA1 inh)
O=C(OCC#CCSc1nnc(-c2cccc3ccccc23)o1)c1ccccc1F	none (no result: ATG4B inhibitor, TCR-CD3 inh, HTRA1 inh)
CC(CCN1CCC(C(O)(c2ccccc2)c2ccccc2)CC1)Oc1ccc(OC(F)(F)F)cc1 (centres undefined)	none (no result: ATG4B inhibitor, TCR-CD3 inh, HTRA1 inh)
CCN1CCN(C(=O)c2cc3sccc3n2CC(=O)c2ccccc2)CC1	SIAE primary 67
Cc1ccc(-c2c(C(=O)O)c(C(=O)O)c3n2CSC3)cc1	PRMT1 inh 24
CC(=O)Nc1cccc(C(=O)/C=C/c2ccco2)c1	PRMT1 inh 21
Cc1cc(C)c(NC(=O)CSc2nnc(-c3ccncc3)n2Cc2ccco2)c(Cl)c1	PRMT1 inh 22
Nc1ccc2cccc(O)c2c1	mABHD4 FP 48
Cc1cc(N)ccc1N1CCCC1	HTRA1 inh 82 (no result: SIAE primary, TCR-CD3 inh, mABHD4 FP, PRMT1 inh)
O=C(CNC(=O)Cc1ccccc1)NCc1cccc(C(F)(F)F)c1	none
COC(=O)c1sc2nc(-c3ccco3)ccc2c1N	PRMT1 inh 55
O=C(O)CCc1ccc(-c2cccs2)o1	none (no result: SIAE primary, TCR-CD3 inh, mABHD4 FP, PRMT1 inh)
CNc1n[nH]c(=S)s1	none
O=C(CCNc1ccc(Cc2ccncc2)cc1)c1ccc([N+](=O)[O-])cc1	PRMT1 inh 36
Cc1ccc(-c2nc3sc(C#N)c(N)n3c(=O)c2C#N)cc1	PRMT1 inh 81
O=C(COCc1ccccc1)NC1CCCCN(Cc2ccc(Cl)cc2)C1=O (centres undefined)	none (no result: ATG4B inhibitor, TCR-CD3 inh, HTRA1 inh)
Cc1ccc(NC(=O)CN2C(=O)N/C(=C/c3cc(C)n(-c4cccc(C(=O)O)c4)c3C)C2=O)cc1	PRMT1 inh 25
Cc1ccc(-n2nc3c(N4CCC(C(=O)NCc5ccccc5C)CC4)nnc(C)c3c2C)cc1	ATG4B inhibitor 54 (no result: SIAE primary, TCR-CD3 inh, mABHD4 FP, PRMT1 inh)
Cn1cnc([N+](=O)[O-])c1S(=O)(=O)Oc1cccc2ccccc12	PRMT1 inh 23
COc1ccc2c(C(c3ccccc3O)C3CCCN3S(=O)(=O)c3ccc(C)cc3)cn(C)c2c1 (centres undefined)	none (no result: ATG4B inhibitor, TCR-CD3 inh, HTRA1 inh)
CCOC(=O)C1=C(CSc2nc(CC)c(C)cc2C#N)OC(N)=C(C#N)C1c1ccc(OC)cc1 (centres undefined)	PRMT1 inh 21
Cc1ccc(CN2CCN(Cc3c[nH]c4ccccc34)CC2CCO)o1 (centres undefined)	none
Cn1c(O)c(/C=C2\C=Nc3ccccc32)sc1=Nc1ccc(C(=O)O)cc1	none
COc1ccc2c(c1)-c1nc(/N=C/c3c(O)ccc4ccccc34)sc1CC2	PRMT1 inh 21
Cc1cccc(NC(=O)NN(C(=O)c2ccccc2Cl)C(C)(C)C)c1	none (no result: ATG4B inhibitor, TCR-CD3 inh, HTRA1 inh)
COC(=O)c1cc(S(=O)(=O)N2CCN(C(C)=O)CC2)cn1C	none (no result: ATG4B inhibitor, TCR-CD3 inh, HTRA1 inh)
Cc1ccc2c(c1)sc(C)[n+]2CCCS(=O)(=O)[O-]	PRMT1 inh 62
CCOC(=O)c1c(S(=O)(=O)N2CCCC2)c(C)n(C)c1C	PRMT1 inh 22
O=C(NCc1cccs1)C1CCCN(S(=O)(=O)c2ccccc2)C1 (centres undefined)	none (no result: ATG4B inhibitor, TCR-CD3 inh, HTRA1 inh)
O=C(CSc1nc(=O)n(CCCN2CCOCC2)c2c1CCCC2)Nc1cccc([N+](=O)[O-])c1	none
Cc1ccc(NNS(=O)(=O)c2ccc(C)cc2)cc1	PRMT1 inh 64
Cc1ccccc1Cn1cc(COC(=O)NCCc2c[nH]c3ccccc23)nn1	none (no result: ATG4B inhibitor, TCR-CD3 inh, HTRA1 inh)
COc1cccc(N2CCN(CC(=O)NCc3ccco3)CC2)c1	none (no result: ATG4B inhibitor, TCR-CD3 inh, HTRA1 inh)
CCC1CCCCN1C(=S)NN=C(C)c1ccccn1 (centres undefined)	PRMT1 inh 24 (no result: ATG4B inhibitor, HTRA1 inh)
CCOc1ccc(-c2nc(C#N)c(NCc3ccc4c(c3)OCO4)o2)cc1	SIAE primary 18
Cc1ccc(P(=O)(CSC(=N)N)c2ccc(C)cc2)cc1	PRMT1 inh 70
COc1cc(OC)cc(-c2nnc(SCc3ccc(C(=O)O)cc3)o2)c1	PRMT1 inh 22
COC(=O)C1=C(C)NC(C)=C(C(=O)OC)C1c1cn(-c2ccccc2)nc1-c1ccco1	PRMT1 inh 31
CCOC(=O)C1NC(=O)CC1c1ccccc1 (centres undefined)	none
CCC(=O)N1Cc2ccccc2-c2ccccc2C1=O	ATG4B inhibitor 41 (no result: SIAE primary, TCR-CD3 inh, mABHD4 FP, PRMT1 inh, HTRA1 inh)
CCn1c(C)nc2cc(C(=O)N/N=C/c3cccc(OC)c3O)ccc21	none
Cc1ccc(-n2c(SCC(=O)Nc3ccc(Oc4ccccc4)cc3)nnc2-c2ccco2)cc1	none (no result: ATG4B inhibitor, TCR-CD3 inh, HTRA1 inh)
Cc1sc2ncn(CC(=O)NCc3ccco3)c(=O)c2c1-c1ccc(F)cc1	PRMT1 inh 24
CCN1CCN(c2cc(N3CCN(C(=O)c4ccco4)CC3)c3c4c(onc24)-c2ccccc2C3=O)CC1	HTRA1 inh 70 (no result: SIAE primary, TCR-CD3 inh, mABHD4 FP, PRMT1 inh)
O=[N+]([O-])c1c(Nc2ccc(O)cc2)cc(Cl)c2nonc12	PRMT1 inh 77
